An excerpt weighted towards active compounds, which were near 1.6% of everything screened.
T cell HTS = T cell immune modulation candidate; 2C CD8+ T cell-vesicle binding, flow cytometry; hits give low values; response (vesicle binding), % at 7 µM; 0.068% of 330,000 active; AID 2052;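 active means response, share of CD8 T cells binding vesicles, and their 90th percentile fluorescence all below set limits, cut at about 80% in these data, passing the limit was not always enough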;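 further: values below 100% mean blocked vesicle binding to the CD8+ T cells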
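Material: 2C TCR transgenic mouse naive CD8+ T cells, MACS-purified. Also added: QL9-charged Drosophila Ld/ICAM-1/B7-1 vesicles. Timing: binding 1.5 h at 37 °C. Measured by: high-throughput flow cytometry with anti-B7-1 and anti-CD8 staining. Read-out: percent CD8+ FL2 mean versus row control. Controls: Unloaded micro-vesicles (low), QL9 vesicles with 0.7% DMSO (high).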
PKA-R2B act = activators of human PKA-R2B complex; P22694+P31323; PKA-R2B holoenzyme dissociation, Cy5-IP20 fluorescence polarization; R2B truncated from residue 108, S112A mutant; 0% DMSO only, 100% 113 µM cGMP; activation, % at 11.4 µM; 0.079% of 340,000 active; AID 504700;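 active means activation above a cutoff set at the mean over all compounds plus 3 SD, cut at about 18% in these data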;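 further: higher means more holoenzyme dissociation and a rise in polarization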
ATG4B inhibitor = inhibitors of human ATG4B cysteine protease; 0.51% of 340,000 active; inhibition, % at 8.33 µM; Q9Y4P1; ATG4B cleavage of LC3-PLA2, NBD-HPC fluorescence, 1 h; AID 504462; in the data active means inhibition above about 40%
Target sequence (Q9Y4P1 whole entry, looked up): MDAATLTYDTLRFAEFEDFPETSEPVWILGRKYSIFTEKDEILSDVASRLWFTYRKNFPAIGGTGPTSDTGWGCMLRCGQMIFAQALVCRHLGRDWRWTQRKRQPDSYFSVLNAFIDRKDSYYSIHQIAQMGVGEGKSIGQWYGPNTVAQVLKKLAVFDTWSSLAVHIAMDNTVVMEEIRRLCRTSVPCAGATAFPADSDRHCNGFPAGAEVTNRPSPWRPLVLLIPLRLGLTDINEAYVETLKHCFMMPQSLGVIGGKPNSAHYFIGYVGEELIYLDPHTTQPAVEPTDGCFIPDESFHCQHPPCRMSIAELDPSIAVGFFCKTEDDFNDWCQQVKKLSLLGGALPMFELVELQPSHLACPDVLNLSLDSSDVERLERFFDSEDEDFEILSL
PKA-R1A act = activators of PKA-R1A complex; 0.083% of 340,000 active; PKA-R1A dissociation, Cy5-IP20 fluorescence polarization; scaled: DMSO 0%, 113 µM cGMP 100%; P00514+P68181; AID 504707; activation, % at 11.4 µM;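 active means percent activation above the mean of all tested compounds plus 3 SD, cut at about 19% in these data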;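 further: higher means more PKAc released from R1A so a rise in polarization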
HKDC1 inhibitor = blocks human hexokinase HKDC1 activity; recombinant HKDC1, G6PDH/diaphorase resazurin coupled fluorescence; 0.16% of 340,000 active; inhibition, % at 20 µM; Q2TB90;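 active means inhibition above about 35% when tested at 20 µM, limit read from the data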
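Incubation: 90 min at room temperature in dark / Material: recombinant HKDC1 (HK5) hexokinase enzyme, produced in-house / Quantity: enzyme 5 µg/mL final / Compound: one dose of 20 µM, 1% DMSO / Reagent: glucose and ATP substrates / Buffer or medium: Tris pH 8.0 buffer with MgCl2, Tween-20, BSA, BME / Technique: resorufin fluorescence at 613 nm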
PfGluPho inh = PfG6PD (Plasmodium falciparum) enzyme inhibition. inhibition, % at 20 µM. 0.78% of 350,000 active. PfGluPho enzyme, NADPH resazurin-diaphorase fluorescence;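 active means inhibition reaching at least a set limit at 20 µM in the primary screen, cut at about 59% in these data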
ATG4B conf = ATG4B (human) inhibition, single-dose confirmed; shares compounds with ATG4B inhibitor; ATG4B protease fluorescent substrate cleavage assay; inhibition, % at 8.33 µM; 92% of 320 active; in the data active means inhibition above about 39%
PLA2 ctr = inhibits human PLA2, flagging false ATG4B inhibitors | shares compounds with ATG4B inhibitor | purified PLA2, NBD-C6-HPC fluorescence, 45 min | inhibition, % at 8.33 µM | 66% of 1,600 active | AID 588402; in the data active means inhibition above about 50%
A number is an active result; – = inactive; · = not tested or not shown.

SMILES	T cell HTS	PKA-R2B act	ATG4B inhibitor	PKA-R1A act	HKDC1 inhibitor	PfGluPho inh	PLA2 ctr	others
C/C(N)=C(/C#N)C(=O)CSc1nc2ccccc2c(=O)n1-c1ccc(C)c(Cl)c1	–	–	46.6	–	–	–	–
Clc1ccc2c(N/N=C/c3cccc(Br)c3)ccnc2c1	–	–	–	–	–	–	·
COc1ccc(C(CC(=O)c2ccc(C)cc2)Sc2ccccc2N)cc1 (stereo not drawn)	·	–	·	–	·	–	·
CCOc1ccc(S(=O)(=O)c2ccc(C)cc2)c2c1no[n+]2[O-]	·	–	·	–	·	–	·
CC(/C=C1\SC(=S)N(CCC(=O)Nc2ccc(O)cc2)C1=O)=C\c1ccccc1	–	–	–	–	–	–	·
COc1cc(/C=C(\C#N)C(=O)c2ccc(O)c(O)c2)cc(I)c1O	–	–	–	–	–	–	·
O=C(c1ccc(NC(=O)C(c2ccccc2)c2ccccc2)cc1)c1ccc(C(=O)O)c(C(=O)O)c1	–	–	–	–	–	–	·
Cc1c(Cl)c([N+](=O)[O-])nn1CCCC(=O)N(Cc1ccccc1)Cc1ccccc1	–	–	52	–	–	–	60
Cc1cc(N/N=C/c2cccc(Cl)c2)nc(NCc2ccccc2)n1	–	–	76	–	–	–	84
Cc1c(CCOC(=O)C23CC4(C)CC(C)(CC(C)(C4)C2)C3)sc[n+]1CC(=O)c1ccccc1	–	–	47	–	–	–	–	ATG4B conf=51
CCOC(=O)c1c(C)[nH]c(C(=O)OCC(=O)NCc2ccco2)c1C	·	–	·	–	·	–	·
O=C(O)c1cc(-c2ccco2)nn1-c1ccc(Cl)cc1	·	–	43	–	–	–	–
CNC(=S)N/N=C/c1cccc(OCc2ccccc2F)c1	–	–	–	–	–	–	·
CC1=CN2C(=N)/C(=C/c3ccc(Sc4ccc(C)cc4)o3)C(=O)N=C2S1	–	–	43	–	–	–	56
CCN(CC(=O)N1CCOCC1)S(=O)(=O)c1ccc2ccccc2c1	–	–	–	–	–	–	·
COc1ccc(N(CC(=O)Nc2ccccc2C(=O)O)S(=O)(=O)c2ccc(C)c([N+](=O)[O-])c2)cc1	–	–	59	–	–	–	62
NC(=O)c1ccc(C(F)(F)F)n(Cc2cccc(Cl)c2)c1=O	–	–	45	–	–	–	–	ATG4B conf=64
O=C1N(C2CCCC2)C[C@@H]2C[C@@H](c3cccn3-c3nccs3)N3CCC[C@@]123	–	–	–	–	–	–	·
COC(=O)c1c(NC(=O)C2Cc3ccccc3C(=O)O2)sc2c1CCCC2 (stereo not drawn)	–	–	49	–	–	–	–	ATG4B conf=83
Clc1ccccc1Nc1ncnc2c1nnn2Cc1ccccc1	–	–	56.1	–	–	–	57.5
Cc1ccc(-n2cc(CN3CCC(O)(c4ccccn4)CC3)c(-c3ccc(F)cc3)n2)cc1	–	–	61.2	–	–	–	52.3
S=C(NC1CC1)NC1CCCc2ccccc21 (stereo not drawn)	–	–	–	–	–	–	·
Cc1cc(C(=O)CSc2nncs2)c(C)n1-c1c(C)n(C)n(-c2ccccc2)c1=O	–	–	–	–	–	–	·
O=C(Nc1nnc(C2CC2)s1)c1ccc(S(=O)(=O)c2ccccc2)cc1	–	–	–	–	–	–	·
S=C(NCCSCc1ccc(Cl)c(Cl)c1)Nc1ccccc1	–	–	41.0	–	–	–	–	ATG4B conf=64.2
Cc1cccc(OCC(=O)N2CCN(C(=O)COc3ccc(Cl)cc3)CC2)c1	–	–	–	–	–	–	·
Cc1ccccc1NC(=O)c1ccc(NS(=O)(=O)c2cc(C(C)(C)C)cc(C)c2C)cc1	–	–	47	–	–	–	–
Cc1cc(N/N=C/c2cccc(F)c2)nc(NCc2ccccc2)n1	–	–	73	–	–	–	80

Screens from PubChem.
